MMP-13 inhibitor: human MMP13 inhibitors, primary screen, biochemical, FRET peptide cleavage; inhibition, % at 4 µM; 65,000 tested, 0.07% active; MMP-13 fTHP FRET cleavage, Mca fluorescence; Collagenase 3 (Homo sapiens), P45452;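 active = inhibition above the mean of compound-free control plate wells plus 3 SD, cut at about 14% in these data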
MT1-MMP txn act: MT1-MMP promoter reporter activation – cell-based, luciferase luminescence, primary screen; 86,000 tested, 0.16% active; activation factor at 10 µM; AID 750, 2007; HT1080 MT1-MMP promoter luciferase reporter, overnight; stronger effect = higher value;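 active = activation factor of at least 2 for MT1-MMP transcription at 10 µM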
WNV NS2B-NS3 inh: inhibitors of WNV NS2B-NS3 protease, primary screen, biochemical, fluorogenic substrate; fluorogenic substrate Ex360/Em465; stronger effect = lower value; z-score (concentration not given with the values); 65,000 tested, 0.18% active; AID 577, 2007; in the data active = z-score below about -3
Target sequence (P06935 1371-1501 limits assumed): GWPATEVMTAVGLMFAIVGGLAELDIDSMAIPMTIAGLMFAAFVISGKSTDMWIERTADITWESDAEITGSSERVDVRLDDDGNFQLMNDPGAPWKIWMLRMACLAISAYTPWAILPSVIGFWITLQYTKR
Target sequence (P06935 1502-1679 limits assumed): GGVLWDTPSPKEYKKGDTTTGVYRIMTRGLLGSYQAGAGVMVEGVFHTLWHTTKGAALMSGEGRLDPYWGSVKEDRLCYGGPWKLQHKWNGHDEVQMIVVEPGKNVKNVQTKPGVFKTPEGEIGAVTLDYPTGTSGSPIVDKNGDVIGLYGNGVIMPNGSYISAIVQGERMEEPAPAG
SF-1 act: activators of human SF-1, primary screen, cell-based, CHO-K1, Gal4-SF-1 LBD, luciferase luminescence; activation, % at 10 µM; 65,000 tested, 1.9% active; CHO-K1 Gal4-SF-1 LBD luciferase reporter; % increase over DMSO SF-1-specific signal; AID 522, 2006; Steroidogenic factor 1 (Homo sapiens), Q13285;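 active = activation above the mean activation of all tested compounds plus 3 SD, cut at about 50% in these data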
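System: CHO-K1 cells with Gal4–hSF-1 LBD chimera plus Gal4-driven luciferase; quantity: 4,000 CHO-K1 cells per well; compound: one dose, 10 µM compound, 1% DMSO; times: 20 h compound treatment, 37 °C; measured by: SteadyLite luciferase luminescence; read-out: percent activation versus DMSO; benchmarks: DMSO and mock-transfected background; replicates: one test per compound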
RORA act: activators of orphan receptor RORA, primary screen, cell-based, luminescence; Nuclear receptor ROR-alpha (Homo sapiens), P35398; CHO-K1 Gal4-RORA LBD luciferase reporter; percent increase over mock-subtracted basal signal; activation, % at 10 µM; 65,000 tested, 1.5% active;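 active = activation above the mean of all tested compounds plus 3 SD, cut at about 49% in these data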
A number is an active result; - = inactive; . = no result shown. In the library only some 2.3% were active in any assay of this set; here they are far more common.

SMILES	MMP-13 inhibitor	MT1-MMP txn act	WNV NS2B-NS3 inh	SF-1 act	RORA act
Nc1cc(OC(=O)c2cccs2)nn1S(=O)(=O)c1ccccc1	-	-	-8.13	-	-
Cc1ccc(SCCC(=O)N2CCOCC2)cc1	-	-	-	-	51
CCC1=C2CC[C@H]3C(=O)NC(=O)[C@H]3[C@H]2[C@@]2(C)C(=NCC(=O)OC)OC(=O)N2C1=O	.	-	.	.	.
CS(=O)(=O)c1sc2nc(-c3cccs3)cc(-c3ccccc3)c2c1N	-	2.2	-	-	-
O=C(CN1C(=O)C2CC=CCC2C1=O)Nc1ccc(S(=O)(=O)NC2=NCCCCC2)cc1 (stereo unspecified)	-	-	-	-	-
CC(=O)/C=C(\C)Nc1ccc(-c2cnc(-c3ccccc3)o2)cc1	-	-	-	56.7	88.2
Cc1cc(C(=O)CSc2nc3ccccc3o2)c(C)n1C1CC1	-	-	-	61.0	81.6
COC(=O)c1ccc(C#CC(NP(=O)(c2ccccc2)c2ccccc2)c2ccccc2)cc1 (stereo unspecified)	.	-	.	.	.
Cc1ccc(-n2ncc3c(N4CCCC4)ncnc32)c(C)c1	-	-	-	66.0	-
Cc1cc(NC(=O)c2ccco2)ncc1NC(=O)Cc1ccccc1	-	-	-	-	56.9
Cc1cc(N2CCN(C(=O)c3ccco3)CC2)n2ncc(-c3ccccc3)c2n1	-	-	-	65.3	-
Cc1cn(C2CC3OCC3O2)c(=O)[nH]c1=O (stereo unspecified)	-	-	-	-	-
COc1cccc(NC(=O)Cn2nnc(C(=O)Nc3ccccc3)c2N)c1	-	-	-	-	-
Cc1ccc(C(=O)Nc2ncc(Cc3ccccc3)s2)o1	-	-	-	61.0	-
Cc1ccc(N2CCn3c2nc2c3c(=O)n(CCc3ccccc3)c(=O)n2C)cc1	-	-	-	-	-
CCOC(=O)CSc1nc(-c2ccncc2)ccc1C#N	-	-	-	80.5	-
CC(=O)Nc1ccc(-c2cc3ccccc3o2)cc1	-	-	-	61	-
COc1ccccc1NC(=O)c1cc2ccccc2o1	.	2	.	.	.
Nc1nc2ccccc2n1/N=C/c1ccc(Br)cc1	-	-	-	69	70
COc1cc(NC(=O)c2cc3ccccc3o2)c(OC)cc1Br	-	-	-	-	-
COc1ccc(NC(=O)c2cc3ccccc3o2)cc1	-	-	-	54	53
O=C(c1ccco1)N1CCN(c2nnc(-c3ccccc3)c3ccccc23)CC1	.	-	.	.	.
Nc1c(C(=O)NC2CCCCC2)nsc1C(=O)OCC(=O)NC1CCCCC1	-	-	-	-	-
Cc1cnc(NC(=O)c2ccco2)s1	-	-	-	52.9	70.7
CC(=O)Nc1ccc2ccccc2c1	.	-	.	.	.
SMILES	MMP-13 inhibitor	MT1-MMP txn act	WNV NS2B-NS3 inh	SF-1 act	RORA act
CCOC(=O)c1[nH]c2ccc(OC)cc2c1NC(C)=O	-	-	-	-	-
CCOC(=O)c1cc2cc(OC)ccc2[nH]1	-	-	-	73	-
Cc1cc(C)nc(Nc2nc3ccccc3[nH]2)n1	-	-	-	-	-
COc1cccc(NC(=O)c2nnn(Cc3ccc(Br)cc3F)c2N)c1	-	-	-	-	58.3
CNC(=O)C1(C)C=CCN1C(=O)OC (stereo unspecified)	.	-	.	.	.
COc1cc(C(=O)N2CCN(c3ccc(C)cc3C)CC2)cc(OC)c1OC	-	.	-	-	64.0
CCOc1cccc2cc(-c3nnc(NCc4ccco4)s3)c(=O)oc12	-	-	-	-	-
Cc1ccc(N2CCN(C(=O)c3ccccc3)CC2)c(C)c1	-	-	-	-	-
CC(=O)Nc1cccc(NC(=O)c2oc3ccccc3c2C)c1	-	.	-	51	-
COc1cccc(N2CCN(c3ncnc4c3cnn4-c3ccc(C)cc3C)CC2)c1	-	-	-	-	-
Cc1ccc(-n2ncc3c(N4CCCC(C)C4)ncnc32)c(C)c1 (stereo unspecified)	-	-	-	58.7	-
Cc1ccccc1NC(=O)Cn1cnc2c(oc3ccccc32)c1=O	-	-	-	-	-
c1ccc(Nc2nc3ccccc3[nH]2)nc1	-	-	-	54.7	78.6
CN(CCC#N)C(=O)CSc1ncnc2sc(-c3ccccc3)cc12	-	-	-	-	52.0
COc1cccc2cc(C(=O)N3CCCCC3C)c(=O)oc12 (stereo unspecified)	.	-	.	.	.
